Measurements from ChEMBL document CHEMBL1144182, “Antimicrobial and cytotoxic arylazoenamines. Part III: antiviral activity of selected classes of arylazoenamines” (Bioorg Med Chem, 2008).
Active and inactive are the calls of the source. How the calls were made is not given here.

Columns and labels:
[1] = test system: Bovine viral diarrhea virus 1; test: Antiviral activity against BVDV infected in MDBK cells assessed as protection against virus-induced cytopathogenicity after 4 days by MTT assay; format: functional, organism-based; details: Bovine viral diarrhea virus isolates and strains, 96 h
How it was run: (§1)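 MDBK (BVDV) or BHK-21 (YFV) cells were seeded at 3 × 10^4 or 5 × 10^4 cells/well respectively and grown overnight to confluent monolayers at 37 °C in 5% CO2. Monolayers were infected at m.o.i. 0.01 in serum-free medium. After 1 h, MEM Earle's with 1% FCS was added, with or without serial compound dilutions. After 3–4 days at 37 °C, viability was read by MTT. EC50 was taken as 50% protection from virus-induced cytopathogenicity.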

[2] = Cytotoxicity against mock-infected african green monkey Vero76 cells assessed as reduction in cell viability after 96 hrs by MTT assay; format: cell-based, Vero; details: chlorocebus sabaeus
[3] = test system: Vesicular stomatitis virus; test: Antiviral activity against VSV infected in Vero76 cells assessed as reduction in virus plaque formation after 4 days by MTT assay; format: functional, organism-based; details: Vero 76
[4] = test system: Coxsackievirus B2; test: Antiviral activity against CVB2 infected in Vero76 cells assessed as reduction in virus plaque formation after 4 days by MTT assay; format: functional, organism-based; details: Enterovirus B, Vero 76, 96 h
[5] = test system: Poliovirus 1; test: Antiviral activity against Sb1 virus infected in Vero76 cells assessed as reduction in virus plaque formation after 4 days by MTT assay; format: functional, organism-based; details: Enterovirus C, Sabin, Vero 76, 96 h
[6] = Cytotoxicity against mock-infected BHK cells assessed as reduction in cell viability after 96 hrs by MTT assay; format: cell-based, Mesocricetus auratus; details: hamster
How it was run: (§2)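 Cytotoxicity run in parallel with the antiviral assays. MDBK seeded at 6 × 10^5 and BHK at 1 × 10^6 cells/mL in maintenance medium with or without serial compound dilutions. Incubated 48–96 h at 37 °C, 5% CO2, then viability read by MTT. CC50 is the concentration reducing mock-infected cell viability by 50%.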

[7] = Cytotoxicity against mock-infected human MT4 cells assessed as reduction in cell viability after 96 hrs by MTT assay; format: cell-based
How it was run: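 Exponentially growing MT-4 cells seeded at 1 × 10^5 cells/mL in RPMI-1640 with 10% FCS, penicillin and streptomycin, with or without serial compound dilutions. Incubated at 37 °C, 5% CO2; viability read by MTT after 96 h. CC50 is the concentration reducing mock-infected cell viability by 50%.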

[8] = test system: Human immunodeficiency virus 1; test: Antiviral activity against HIV1 infected in MT4 cells assessed as virus-induced cytopathogenicity after 4 days; format: functional, organism-based
[9] = test system: Respiratory syncytial virus; test: Antiviral activity against RSV infected in Vero76 cells assessed as reduction in virus plaque formation after 4 days by MTT assay; format: functional, organism-based; details: human respiratory syncytial virus, Vero 76, 96 h
[10] = test system: Vaccinia virus; test: Antiviral activity against VV infected in Vero76 cells assessed as reduction in virus plaque formation after 4 days by MTT assay; format: functional, organism-based; details: Orthopoxvirus vaccinia; Vero 76
[11] = test system: Yellow fever virus; test: Antiviral activity against YFV infected in BHK21 cells assessed as protection against virus-induced cytopathogenicity after 4 days by MTT assay; format: functional, organism-based; details: BHK-21, 96 h; how it was run: as §1
[12] = Cytotoxicity against mock-infected MDBK cells assessed as reduction in cell viability after 96 hrs by MTT assay; format: cell-based, Bos taurus; details: cattle; how it was run: as §2

| SMILES | EC50 [1] [µM] | CC50 at 96 h [2] [µM] | Activity [3] | EC50 [4] [µM] | EC50 [5] [µM] | CC50 at 96 h [6] [µM] | CC50 at 96 h [7] [µM] | Activity [8] | EC50 [9] [µM] | Activity [10] | EC50 [11] [µM] | CC50 at 96 h [12] [µM] |
| --- | --- | --- | --- | --- | --- | --- | --- | --- | --- | --- | --- | --- |
| CN1C=C(/N=N/c2ccc(Br)c(C(F)(F)F)c2)CCC1 | 40 | 80 | inactive | 40 | > 80 | > 100 | 50 | inactive | > 80 | inactive | > 100 | > 100 |
| CN1C=C(/N=N/c2cc(C(F)(F)F)cc(C(F)(F)F)c2)CCC1 | > 64 | > 100 | inactive | > 100 | > 100 | 82 | > 100 | inactive | > 100 | inactive | > 82 | 64 |
| FC(F)(F)c1cc(/N=N\C2=C3CCCCN3CCC2)cc(C(F)(F)F)c1 | > 31 | 100 | inactive | 41 | > 100 | 19 | 34 | inactive | > 100 | inactive | > 19 | 31 |
| CN1C=C(/N=N/c2ccc(Cl)c(Cl)c2)CCC1 | 7 | > 100 | inactive | 14 | > 100 | 38 | 43 | inactive | > 100 | inactive | > 38 | 73 |
| CN1CCC/C1=C\N=N\c1ccc(F)cc1 | 18 | 75 | inactive | > 75 | > 75 | 80 | 100 | inactive | 12 | inactive | 36 | 59 |
| Clc1ccc(/N=N\C2=C3CCCN3CCC2)cc1Cl | > 67 | > 100 | inactive | 30 | 45 | 61 | 26 | inactive | > 100 | inactive | > 61 | 67 |
| Cc1ccc(/N=N/C=C2\CCCN2C)cc1 | 20 | > 100 | inactive | 60 | > 100 | > 100 | > 100 | inactive | > 100 | inactive | > 100 | > 100 |
| CN1C=C(/N=N/c2cccc3ccccc23)CCC1 | 5 | ≥ 100 | inactive | 76 | > 100 | > 100 | > 100 | inactive | > 100 | inactive | > 100 | > 100 |
| CN1C=C(/N=N/c2ccccc2Cl)CCC1 | 100 | > 100 | inactive | > 100 | 8 | > 100 | > 100 | inactive | > 100 | inactive | > 100 | > 100 |
| Clc1ccc(/N=N/C=C/N2CCCC2)cc1 | > 30 | 22 | inactive | 4 | > 22 | > 100 | 61 | inactive | > 22 | inactive | 46 | 30 |
| Fc1ccc(/N=N\C2=C3CCCCN3CCC2)cc1C(F)(F)F | > 100 | > 100 | inactive | 45 | > 100 | 60 | 3 | inactive | > 100 | inactive | > 60 | > 100 |
| c1ccc2c(N=NC3=C4CCCN4CCC3)nncc2c1 | > 100 | > 100 | inactive | > 100 | > 100 | > 100 | 52 | inactive | 7 | inactive | > 100 | > 100 |
| CCOC(=O)c1ccc(/N=N/C=C/N2CCCCC2)cc1 | > 100 | > 100 | inactive | 35 | 27 | > 100 | 33 | inactive | > 100 | inactive | > 100 | > 100 |
| Clc1ccc(/N=N\C2=C3CCCN3CCC2)cc1 | > 30 | 75 | inactive | 10 | 20 | 34 | > 100 | inactive | > 75 | inactive | > 34 | 30 |
| O=c1cnn([C@@H]2O[C@H](CO)[C@@H](O)[C@H]2O)c(=O)[nH]1 [6-AZAURIDINE] | > 100 | 20 |  | > 20 | > 20 | > 100 | 2 |  | 1.2 |  | 26 | > 100 |
| CN1CCC/C1=C\N=N\c1ccc(Cl)cc1 | 21 | 92 | inactive | 24 | > 92 | 55 | > 100 | inactive | 20 | inactive | > 55 | 85 |
| CN1C=C(/N=N/c2cccc(Br)c2)CCC1 | 19 | > 100 | inactive | 27 | > 100 | > 100 | > 100 | inactive | 18 | inactive |  | > 100 |
| C[C@@]1(O)[C@H](O)[C@@H](CO)O[C@H]1n1cnc2c(=O)[nH]c(N)nc21 [2'-B-METHYL-GUANOSINE] | 1.7 | > 100 |  | 20 | > 100 | 90 | > 100 |  | > 100 |  | 1 | > 100 |
| CN1C=C(/N=N/c2ccc(Cl)c(C(F)(F)F)c2)CCC1 |  | 90 | inactive | 34 | > 90 | 44 | 62 | inactive | > 90 | inactive | > 44 | 28 |
